Data set [1] deals with promastigotes of L. braziliensis. Briefly: In vitro growth inhibition of L. braziliensis promastigotes. The data set is classed as cell-based, Leishmania (V) braziliensis (MHOM/BR/75/M2903). The conditions noted are these: Leishmania braziliensis, read-out: promastigote, IC50 L. braziliensis.
The test system of data set [2] is promastigotes of L. infantum. Briefly: In vitro growth inhibition of L. infantum promastigotes. The data set is classed as cell-based, Leishmania infantum (MHOM MA67I7MAP263). The following applies: Leishmania infantum, 72 h, read-out: promastigote, IC50 L. infantum. Put shortly:
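L. infantum MHOM MA67I7MAP263 promastigotes at 2 × 10^6 parasites/mL were exposed to 0.5–25 μM test compound for 72 h at 25 °C. Dilutions came from a 3000 μM DMSO stock, with final DMSO ≤1%. MTT (0.4 mg/mL) was added for 4 h at 37 °C, formazan was dissolved in DMSO and read at 570 nm. Inhibition was calculated against untreated controls. At least three experiments, mean ± SD.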

The subject of data set [3] is epimastigotes of T. cruzi. The data set can be described thus: In vitro anti-T. cruzi evaluation on epimastigotes. The data set is classed as cell-based, T. cruzi (CL Brener clone). The method in brief:
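Turbidity (A595) was read at day 0 and day 5. PGI was calculated relative to untreated controls, with single-point PGI at 25 μM. IC50 is the concentration […]. At least three experiments.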

Data set [4] in a line: Cytotoxicity on primary peritoneal macrophages. It is filed as cell-based, mouse. The conditions noted are these: mouse, primary peritoneal macrophages, peritoneal macrophage, CC50, 48 h, MTT. The method in brief: (§1)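 Peritoneal or J774.1A macrophages were grown in DMEM with 10% heat-inactivated FBS, L-glutamine and penicillin/streptomycin. Cells were seeded at 5 × 10^4 cells/well for 24 h at 37 °C, 5% CO2, then given test compound at 10–100 μM (from 25,000 μM DMSO stock) for 48 h. MTT (0.4 mg/mL, 4 h, 37 °C) was dissolved in DMSO and read at 570 nm. Cytotoxicity was expressed relative to negative controls. At least three experiments.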

Data set [5] can be described thus: Cytotoxicity on J774.1A macrophages. The data set is classed as cell-based. The following applies: mouse, J774.1A macrophages, J774.1A macrophage, CC50, 48 h, MTT. The method in brief: as §1
Data set [6] has as its system amastigotes of L. braziliensis. Briefly: Ex vivo antiamastigote activity of L. braziliensis. It is filed as cell-based, L. braziliensis (MHOM/BZ/82/M2903). The conditions noted are these: Leishmania braziliensis, 48 h, read-out: amastigote, IC50 L. braziliensis. Put shortly:
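L. braziliensis MHOM/BZ/82/M2903 amastigotes were taken from footpad lesions of infected BALB/c mice. Macrophages were removed by brief centrifugation (3000 rpm, 2–3 min). Amastigotes were kept at 37 °C, pH 5.5, in supplemented M199 with 10% FCS. At 2 × 10^6/mL they were exposed to 1.0–50.0 μM test compound (controls 1% DMSO). At 48 h parasites were counted in a Neubauer chamber against untreated controls. S.I. = peritoneal macrophage CC50 / amastigote IC50.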

Data set [7] concerns Salmonella typhimurium TA 98 strain. The data set can be described thus: Mutagenicity Ames test. The data set is classed as cell-based. In general terms: In the Ames test, an excess of revertant colonies over the control signals mutagenicity.
Data set [8] concerns epimastigotes of T. cruzi. The data set can be described thus: Antifolate activity: IC50 on T. cruzi epimastigotes with and without folic acid. It is filed as cell-based. The following applies: presence vs absence of D,L-folic acid. The method in brief:
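T. cruzi epimastigotes were treated with test compound with or without D,L-folic acid, following the epimastigote turbidimetric viability protocol (120 h, 25 °C, A595). IC50 was determined in each condition and compared.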

For data set [9], the system named is promastigotes of L. infantum. The data set is classed as cell-based. The following applies: presence vs absence of D,L-folic acid. The method in brief: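 L. infantum promastigotes were treated with test compound with or without D,L-folic acid, following the promastigote MTT viability protocol (72 h, 25 °C, formazan read at 570 nm). IC50 was determined in each condition and compared.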

The subject of data set [10] is promastigotes of L. infantum. The data set can be described thus: Effect of metal cations on IC50 on L. infantum promastigotes. It is filed as cell-based. The following applies: Leishmania parasites, metal cation at 1 μM. The method in brief: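 L. infantum promastigotes were treated with test compound alone or with a metal cation (Fe3+, Cu2+ or Zn2+) at 1 μM, following the promastigote MTT viability protocol. IC50 was determined with and without the cation and compared.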

Data set [11] concerns L. infantum promastigotes. The data set can be described thus: Nitrite concentration by Griess test, L. infantum promastigote culture. It is filed as cell-based. The conditions noted are these: 5 days, 25, 50 and 100 μM. Put shortly: (§2)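 L. infantum promastigote or T. cruzi epimastigote cultures (5 × 10^6 parasites/well) were incubated 5 days with test compound at 25, 50 and 100 μM, with untreated wells as controls. Supernatants were mixed with 1% sulfanilamide in 50% acetic acid, then after 15 min with 1% N-naphthylethylenediamine in 50% acetic acid, and read at 540 nm. Nitrite (μM) was taken from a sodium nitrite standard curve (detection limit 1.56 μM). Run in triplicate.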
On the technique in general: Nitrite, measured by Griess reagent, commonly stands in for NO production.

A further data set has as its system T. cruzi epimastigotes. The data set can be described thus: Nitrite concentration by Griess test, T. cruzi epimastigote culture. The data set is classed as cell-based. The following applies: 5 days, 25, 50 and 100 μM. The method in brief:
as §2

Data set [12] is described as follows: Oxidative decomposition followed by NMR. It is filed as physicochemical. The conditions noted are these: 2 weeks of incubation with H2O2.
Data set [13] is described as follows: Solubility, qualitative remarks. The data set is classed as physicochemical. The following applies: qualitative remark.
In data set [14] the test system is epimastigotes of T. cruzi. The conditions noted are these: cited from earlier work.
A further data set concerns J774.1A macrophages. The following applies: read-out: J774.1A macrophage, CC50; cited from earlier work.
[15] abbreviates: CC50 (J774.1A) / IC50 of epimastigotes (T. cruzi).

Read-outs that look alike come from different tables or passages of the source. Marks after values point to notes of the source that are not given here.

By IC50 is commonly meant the concentration that gives 50% inhibition.

Consider `NNc1nc(-c2ccc(Cl)cc2)nc2ccccc12` [3c, (Z)-1-(2-(4-chlorophenyl)quinazolin-4(3H)-ylidene)hydrazine], for which the IC50 came out at 5.12 ± 0.32 µM in data set [1]; 1.56 ± 0.09 µM in [2]; 11.5 ± 0.49 µM in data set [3] (Trypanosoma cruzi, 120 h, read-out: epimastigote, IC50 T. cruzi); 8.96 ± 0.53 µM in [6]. Further, the “S.I.T.cruzi (selectivity index), column epimastigote, IC50 (μM) T. cruzi (S.I.T.cruzi)” value in data set [3] (setting [15]) came out at 9.1. Moreover, the CC50 at 48 h in [4] was found to be 89.9 ± 3.77 µM; in data set [5] it was 105 ± 5.66 µM. Also, the revertants number in data set [7] (dose 27.9 μg/plate) is 8.0 ± 2.0; in data set [7] (dose 37.2 μg/plate), 4.5 ± 2.0; in [7] (dose 55.8 μg/plate) it was 5.0 ± 0.5; in data set [7] (dose 111.7 μg/plate), 8.0 ± 1.0; in data set [7] (dose 335.0 μg/plate), 9.5 ± 0.5. Further, the “change of IC50 on addition of folic acid (FA)” value is “Increasing IC50 values by about twofold” in [8] and “modest increase in IC50” in data set [9]. The “change of IC50 in the presence of Cu2+” value in [10] is on record as “increase in IC50 values”. In addition, the “nitrite ion production (Griess test)” value (in [11]; in the data set on T. cruzi epimastigotes) was “appreciable amount of nitrite ion in sub-micromolar ranges” each time. Moreover, the “decomposition under oxidative conditions” value in data set [12] was “decomposed in at least three additional products”. Further, in data set [13], the solubility in culture entry is given as “appreciable solubility”.

`CC1CS(=O)(=O)CCN1/N=C/c1ccc([N+](=O)[O-])o1` (centres unmarked) [nifurtimox]: the “change of IC50 on addition of folic acid (FA)” value in [8] was “not affected”. In addition, in data set [14] (setting [15]), the “S.I.T.cruzi (selectivity index)” value was 36 ^c. Further, the IC50 in [14] (read-out: epimastigote, IC50 T. cruzi, anti-Chagasic reference) is 7.7 ± 0.5 µM. Further, the CC50 with J774.1A macrophages is 280 ± 4 µM.
